Laboratory results as given in the M2OR odorant receptor database.
Positions count from the first letter of the chain named.

How the values were obtained:
Conditions in all cases: stereoisomer not certain
[1] = biological target: T1, OR5AC2 (Homo sapiens) (UniProt Q9NZP5)
T1 sequence (whole entry): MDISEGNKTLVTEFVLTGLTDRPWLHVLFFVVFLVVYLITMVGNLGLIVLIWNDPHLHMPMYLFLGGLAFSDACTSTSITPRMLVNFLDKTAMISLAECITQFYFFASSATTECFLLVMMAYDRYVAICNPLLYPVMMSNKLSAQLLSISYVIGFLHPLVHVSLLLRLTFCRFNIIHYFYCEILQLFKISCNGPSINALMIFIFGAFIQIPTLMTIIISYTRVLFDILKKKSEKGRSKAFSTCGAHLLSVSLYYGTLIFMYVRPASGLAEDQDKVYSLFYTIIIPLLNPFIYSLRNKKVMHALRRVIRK
Outline: (§1)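 Assay methods differ from source to source, frequently being transient luciferase assays in mammalian cell lines. For each receptor–molecule pair, the label responsive (active) applies when the original authors judged the measured signal statistically different from baseline, and non-responsive (inactive) applies otherwise.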

[2] = biological target: T2, OR52N4 (Homo sapiens) (UniProt Q8NGI2)
T2 sequence (whole entry): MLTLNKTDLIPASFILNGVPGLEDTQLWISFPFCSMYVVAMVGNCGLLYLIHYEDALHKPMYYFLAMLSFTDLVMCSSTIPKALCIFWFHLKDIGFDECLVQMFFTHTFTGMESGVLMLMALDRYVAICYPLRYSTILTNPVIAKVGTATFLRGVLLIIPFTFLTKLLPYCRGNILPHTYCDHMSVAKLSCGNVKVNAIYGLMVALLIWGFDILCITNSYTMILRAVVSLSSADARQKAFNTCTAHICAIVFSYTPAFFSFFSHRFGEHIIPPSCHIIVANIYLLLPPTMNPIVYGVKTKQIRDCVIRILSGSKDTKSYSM
Outline: as §1

[3] = biological target: T3, OR52N5 (Homo sapiens) (UniProt Q8NH56)
T3 sequence (whole entry): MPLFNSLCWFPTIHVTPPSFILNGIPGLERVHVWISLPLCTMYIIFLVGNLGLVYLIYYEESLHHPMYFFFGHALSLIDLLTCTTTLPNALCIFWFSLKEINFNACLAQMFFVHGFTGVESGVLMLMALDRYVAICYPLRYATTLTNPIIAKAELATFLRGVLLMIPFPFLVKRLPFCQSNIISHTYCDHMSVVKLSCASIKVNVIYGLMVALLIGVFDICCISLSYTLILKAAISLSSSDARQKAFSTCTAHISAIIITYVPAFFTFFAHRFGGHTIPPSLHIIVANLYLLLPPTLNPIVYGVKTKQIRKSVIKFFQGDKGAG
Outline: as §1

[4] = biological target: T4, OR52R1 (Homo sapiens) (UniProt Q8NGF1)
T4 sequence (whole entry): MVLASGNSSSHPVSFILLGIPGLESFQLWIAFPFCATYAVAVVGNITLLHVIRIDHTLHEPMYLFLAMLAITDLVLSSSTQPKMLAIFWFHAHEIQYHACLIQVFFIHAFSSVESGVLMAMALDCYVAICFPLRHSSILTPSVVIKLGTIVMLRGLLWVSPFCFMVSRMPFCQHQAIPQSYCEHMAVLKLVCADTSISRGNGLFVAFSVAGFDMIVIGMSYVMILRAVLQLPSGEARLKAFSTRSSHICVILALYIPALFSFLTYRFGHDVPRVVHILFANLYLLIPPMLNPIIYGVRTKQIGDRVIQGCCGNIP
Outline: as §1

[5] = biological target: T5, OR52W1 (Homo sapiens) (UniProt Q6IF63)
T5 sequence (whole entry): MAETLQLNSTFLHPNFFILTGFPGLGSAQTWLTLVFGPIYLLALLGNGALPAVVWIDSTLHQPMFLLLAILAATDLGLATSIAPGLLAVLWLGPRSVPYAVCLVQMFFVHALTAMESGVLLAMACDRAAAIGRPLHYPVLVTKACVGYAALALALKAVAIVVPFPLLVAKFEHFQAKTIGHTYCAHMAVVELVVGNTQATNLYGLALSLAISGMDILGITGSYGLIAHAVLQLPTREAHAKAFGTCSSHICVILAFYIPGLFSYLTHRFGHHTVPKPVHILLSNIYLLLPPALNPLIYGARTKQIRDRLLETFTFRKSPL
Outline: as §1

[6] = biological target: T6, OR56A1 (Homo sapiens) (UniProt Q8NGH5)
T6 sequence (whole entry): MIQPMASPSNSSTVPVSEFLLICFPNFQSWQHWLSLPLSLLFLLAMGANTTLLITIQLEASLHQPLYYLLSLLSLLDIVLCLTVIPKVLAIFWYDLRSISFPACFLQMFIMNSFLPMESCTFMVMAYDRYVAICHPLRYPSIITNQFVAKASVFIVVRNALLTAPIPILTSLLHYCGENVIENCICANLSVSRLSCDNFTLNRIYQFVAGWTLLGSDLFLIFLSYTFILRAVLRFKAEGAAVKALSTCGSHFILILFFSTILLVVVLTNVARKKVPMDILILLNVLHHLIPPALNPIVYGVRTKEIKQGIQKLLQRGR
Outline: as §1

[7] = biological target: T7, OR56A3 (Homo sapiens) (UniProt Q8NH54)
T7 sequence (whole entry): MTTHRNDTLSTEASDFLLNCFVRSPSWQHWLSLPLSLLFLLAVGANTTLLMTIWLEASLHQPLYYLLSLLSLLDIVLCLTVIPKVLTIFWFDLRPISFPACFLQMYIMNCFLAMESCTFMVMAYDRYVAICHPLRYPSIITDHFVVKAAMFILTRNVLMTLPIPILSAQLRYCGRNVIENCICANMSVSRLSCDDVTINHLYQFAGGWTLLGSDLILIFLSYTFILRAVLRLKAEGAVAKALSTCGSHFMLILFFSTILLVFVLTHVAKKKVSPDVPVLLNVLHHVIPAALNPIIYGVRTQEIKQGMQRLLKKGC
Outline: as §1

[8] = biological target: T8, OR56A4 (Homo sapiens) (UniProt Q8NGH8)
T8 sequence (whole entry): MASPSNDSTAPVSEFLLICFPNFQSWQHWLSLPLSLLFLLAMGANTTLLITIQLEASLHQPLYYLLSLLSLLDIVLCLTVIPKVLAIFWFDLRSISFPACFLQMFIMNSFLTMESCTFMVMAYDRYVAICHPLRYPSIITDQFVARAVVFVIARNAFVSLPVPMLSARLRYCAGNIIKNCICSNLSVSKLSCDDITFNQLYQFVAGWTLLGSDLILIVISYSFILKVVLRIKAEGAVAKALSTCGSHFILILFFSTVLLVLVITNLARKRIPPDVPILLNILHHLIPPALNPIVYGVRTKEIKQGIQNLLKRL
Outline: as §1

[9] = biological target: T9, OR56A5 (Homo sapiens) (UniProt P0C7T3)
T9 sequence (whole entry): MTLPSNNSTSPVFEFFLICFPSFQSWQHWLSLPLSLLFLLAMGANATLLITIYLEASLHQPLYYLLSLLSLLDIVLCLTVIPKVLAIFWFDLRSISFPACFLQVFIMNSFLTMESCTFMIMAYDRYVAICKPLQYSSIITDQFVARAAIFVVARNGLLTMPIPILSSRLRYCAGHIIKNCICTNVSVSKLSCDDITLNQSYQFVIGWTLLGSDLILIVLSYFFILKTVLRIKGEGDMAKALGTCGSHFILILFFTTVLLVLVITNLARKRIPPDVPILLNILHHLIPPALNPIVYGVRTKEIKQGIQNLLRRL
Outline: as §1

[10] = biological target: T10, OR56B1 (Homo sapiens) (UniProt Q8NGI3)
T10 sequence (whole entry): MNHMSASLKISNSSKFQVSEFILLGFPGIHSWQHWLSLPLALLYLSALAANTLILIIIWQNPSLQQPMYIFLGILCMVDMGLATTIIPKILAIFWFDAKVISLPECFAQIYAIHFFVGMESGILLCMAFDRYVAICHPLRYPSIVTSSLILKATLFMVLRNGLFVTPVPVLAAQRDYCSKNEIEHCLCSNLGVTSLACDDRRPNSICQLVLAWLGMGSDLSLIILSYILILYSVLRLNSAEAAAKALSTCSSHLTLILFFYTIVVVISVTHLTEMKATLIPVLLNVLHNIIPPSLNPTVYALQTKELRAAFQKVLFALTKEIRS
Outline: as §1

[11] = biological target: T11, OR56B4 (Homo sapiens) (UniProt Q8NH76)
T11 sequence (whole entry): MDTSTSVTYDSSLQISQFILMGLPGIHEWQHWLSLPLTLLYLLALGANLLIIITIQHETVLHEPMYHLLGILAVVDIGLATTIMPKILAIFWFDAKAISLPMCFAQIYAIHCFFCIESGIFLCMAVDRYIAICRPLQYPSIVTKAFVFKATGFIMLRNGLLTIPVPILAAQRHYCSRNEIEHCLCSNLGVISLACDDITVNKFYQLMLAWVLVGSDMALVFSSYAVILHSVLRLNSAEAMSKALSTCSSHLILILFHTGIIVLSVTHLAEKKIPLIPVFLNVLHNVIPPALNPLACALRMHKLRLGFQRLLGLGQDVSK
Outline: as §1

[12] = biological target: T12, OR5A1 (Homo sapiens) (UniProt Q8NGJ0)
T12 sequence (whole entry): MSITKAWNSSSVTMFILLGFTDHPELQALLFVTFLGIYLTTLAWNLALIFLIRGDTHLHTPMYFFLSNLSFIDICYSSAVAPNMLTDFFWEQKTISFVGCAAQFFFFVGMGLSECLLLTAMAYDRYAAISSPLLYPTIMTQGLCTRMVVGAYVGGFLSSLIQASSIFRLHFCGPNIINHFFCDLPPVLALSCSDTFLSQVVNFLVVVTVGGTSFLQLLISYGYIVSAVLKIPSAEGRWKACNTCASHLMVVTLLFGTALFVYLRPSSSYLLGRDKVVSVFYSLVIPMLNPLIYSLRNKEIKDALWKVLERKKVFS
Outline: as §1

[13] = biological target: T13, OR5A2 (Homo sapiens) (UniProt Q8NGI9)
T13 sequence (whole entry): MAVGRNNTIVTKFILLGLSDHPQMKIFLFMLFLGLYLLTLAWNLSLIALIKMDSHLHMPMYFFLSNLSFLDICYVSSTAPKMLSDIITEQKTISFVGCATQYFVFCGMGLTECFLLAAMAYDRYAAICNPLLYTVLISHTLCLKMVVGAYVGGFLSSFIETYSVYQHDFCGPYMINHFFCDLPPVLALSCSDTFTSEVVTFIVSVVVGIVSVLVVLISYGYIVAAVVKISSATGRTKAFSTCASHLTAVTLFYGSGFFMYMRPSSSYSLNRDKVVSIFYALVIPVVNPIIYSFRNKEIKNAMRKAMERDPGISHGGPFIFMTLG
Outline: as §1

[14] = biological target: T14, OR5AK2 (Homo sapiens) (UniProt Q8NH90)
T14 sequence (whole entry): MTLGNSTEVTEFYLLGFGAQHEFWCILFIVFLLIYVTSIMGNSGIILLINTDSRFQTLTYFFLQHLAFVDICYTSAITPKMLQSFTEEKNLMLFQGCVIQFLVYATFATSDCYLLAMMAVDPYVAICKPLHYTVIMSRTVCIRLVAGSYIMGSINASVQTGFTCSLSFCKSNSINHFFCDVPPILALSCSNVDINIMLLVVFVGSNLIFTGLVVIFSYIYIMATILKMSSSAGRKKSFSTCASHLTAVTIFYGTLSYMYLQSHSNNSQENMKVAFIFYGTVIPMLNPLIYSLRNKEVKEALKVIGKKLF
Outline: as §1

[15] = biological target: T15, OR5AN1 (Homo sapiens) (UniProt Q8NGI8)
T15 sequence (whole entry): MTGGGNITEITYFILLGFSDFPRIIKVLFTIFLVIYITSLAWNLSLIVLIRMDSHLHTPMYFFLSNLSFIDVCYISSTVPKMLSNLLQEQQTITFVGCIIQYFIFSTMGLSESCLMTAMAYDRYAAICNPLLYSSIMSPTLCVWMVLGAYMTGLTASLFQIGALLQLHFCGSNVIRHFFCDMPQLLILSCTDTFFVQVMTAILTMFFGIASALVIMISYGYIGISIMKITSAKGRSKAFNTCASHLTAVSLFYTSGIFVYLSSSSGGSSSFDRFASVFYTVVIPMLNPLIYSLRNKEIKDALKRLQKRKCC
Outline: as §1

[16] = biological target: T16, OR5AP2 (Homo sapiens) (UniProt Q8NGF4)
T16 sequence (whole entry): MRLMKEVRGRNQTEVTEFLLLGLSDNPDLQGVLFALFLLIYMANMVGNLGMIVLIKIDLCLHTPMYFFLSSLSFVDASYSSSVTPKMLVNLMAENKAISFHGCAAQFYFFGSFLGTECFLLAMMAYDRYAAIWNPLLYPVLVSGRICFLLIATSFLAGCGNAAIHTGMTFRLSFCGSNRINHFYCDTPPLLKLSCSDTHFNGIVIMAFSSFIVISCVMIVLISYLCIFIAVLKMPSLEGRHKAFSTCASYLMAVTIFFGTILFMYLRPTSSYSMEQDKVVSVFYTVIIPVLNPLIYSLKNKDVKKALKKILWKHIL
Outline: as §1

[17] = system: T17, OR5A1 D183N
T17 sequence (whole entry): T12 sequence (whole entry) with D183N
Outline: as §1

Measured: odorant receptor agonist call

CC(CC=O)c1ccc(C(C)(C)C)cc1 (stereo not drawn)
inactive: [1]

CC(CO)CS (stereo not drawn)
not listed: [17]
inactive: all other assays above

CC1=C(O)C(=O)C(C)O1 (stereo not drawn)
not listed: [8]
inactive: all other assays above

CC(C)CCCC(C)(C)O
inactive: [1]

CCCCCC1COCCC1OC(C)=O (stereo not drawn)
inactive: [1]

CCCC(S)CCOC(C)=O (stereo not drawn)
not listed: [8]
inactive: all other assays above

CC(=O)OCc1ccccc1
inactive: [1]

CC1=NC(C)C(C)S1 (stereo not drawn)
not listed: [8]
inactive: all other assays above
